T cruzi growth-1: T. cruzi proliferation inhibition. T. cruzi beta-gal in NIH3T3, GalScreen luminescence, 90 h. inhibition, % at 8.34 µM. hit rate 5.9% among 77,000;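 active = mean inhibition above about 93%, with at least 55% of replicates each passing it, limit read from the data, passing the limit was not always enough; inconclusive = only one of those two conditions holds; inactive = neither condition holds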
KDM4C inh: inhibitors of human demethylase GASC-1 KDM4C | GST-KDM4C 2-372, H3K9me3 peptide, LANCE TR-FRET | inhibition, % at 12.5 µM | hit rate 0.15% among 96,000;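 active = mean replicate inhibition above about 25%, with at least 55% of replicates also reaching it, limit read from the data, passing the limit was not always enough; inconclusive = only one of those two conditions met; inactive = neither condition met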
Target sequence (Q9H3R0 2-372 limits assumed): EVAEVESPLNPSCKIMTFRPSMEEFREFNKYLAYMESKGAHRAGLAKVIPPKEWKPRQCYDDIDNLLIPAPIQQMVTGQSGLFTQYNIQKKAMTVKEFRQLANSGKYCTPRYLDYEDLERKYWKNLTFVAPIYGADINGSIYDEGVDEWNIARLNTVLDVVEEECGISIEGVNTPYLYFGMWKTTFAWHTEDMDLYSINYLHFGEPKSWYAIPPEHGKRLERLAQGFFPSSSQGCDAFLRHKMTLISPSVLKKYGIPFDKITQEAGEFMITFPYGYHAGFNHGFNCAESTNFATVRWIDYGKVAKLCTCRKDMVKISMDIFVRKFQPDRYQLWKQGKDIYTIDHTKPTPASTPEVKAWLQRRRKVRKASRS
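System: N-terminal GST-fused human GASC-1 (KDM4C) fragment, residues 2-372; amount: enzyme final amount 10 nM; incubation: reaction 30 min RT, detection step 1 h RT; medium: HEPES buffer, pH 7.5, plus ascorbate; technique: LANCE TR-FRET, Eu antibody, ULight-streptavidin, EDTA, ex 340 nm, em 618/671 nm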
IDH1 R132H inh: inhibitors of human IDH1 R132H; hit rate 0.18% among 70,000; IDH1 R132H reductase, diaphorase/resazurin fluorescence, 60 min; AID 624101; inhibition, % at 10 µM; O75874; in the data active = inhibition above about 34%; inconclusive = no clear call, values can overlap the other calls; inactive = below about 11%
Target sequence (O75874 whole entry R132H): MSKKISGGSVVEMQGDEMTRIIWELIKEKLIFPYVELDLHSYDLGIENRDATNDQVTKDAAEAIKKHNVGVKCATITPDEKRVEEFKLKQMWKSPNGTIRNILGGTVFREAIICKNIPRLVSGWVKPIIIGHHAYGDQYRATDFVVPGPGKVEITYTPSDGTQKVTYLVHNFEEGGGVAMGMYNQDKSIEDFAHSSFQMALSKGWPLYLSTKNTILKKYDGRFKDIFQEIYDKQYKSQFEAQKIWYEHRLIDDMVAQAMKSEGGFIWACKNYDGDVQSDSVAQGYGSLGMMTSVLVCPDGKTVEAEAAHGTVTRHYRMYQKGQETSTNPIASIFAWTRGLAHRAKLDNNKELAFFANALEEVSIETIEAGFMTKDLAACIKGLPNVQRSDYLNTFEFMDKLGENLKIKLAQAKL
Pf Dd2 inh: inhibitors of Plasmodium falciparum Dd2 growth. P. falciparum Dd2 growth, SYBR Green, 72 h; hits give low values. activity change, % at 10 µM. hit rate 2.3% among 94,000. AID 1159554; in the data active = activity change below about -80%; inconclusive = no clear call, values can overlap the other calls
T cruzi growth-2: inhibitors of T. cruzi proliferation; T. cruzi beta-gal in NIH3T3, GalScreen luminescence, 90 h; inhibition, % at 8.35 µM; hit rate 72% among 5,600; shares compounds with T cruzi growth-1; AID 651739;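 active = mean replicate inhibition above about 95% and at least 55% of replicates individually reaching it, limit read from the data; inconclusive = only one of the two criteria is met; inactive = neither criterion is met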
T cruzi growth-3: Trypanosoma cruzi proliferation inhibition. AID 651740. shares compounds with T cruzi growth-1. T. cruzi beta-gal in NIH3T3, GalScreen luminescence, 90 h. hit rate 21% among 5,600. inhibition, % at 2.09 µM;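 active = mean inhibition above about 95%, with at least 55% of replicates also reaching it, limit read from the data; inconclusive = meets just one of the two conditions; inactive = meets neither condition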
3T3 cytotox: cytotoxicity in mouse NIH/3T3 fibroblasts; shares compounds with T cruzi growth-1; NIH/3T3 viability, CellTiter-Glo ATP luminescence, 90 h; cytotoxicity (signal decrease), % at 8.35 µM; hit rate 14% among 5,600; AID 651742;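 active = mean signal decrease across replicates above about 35% based on untreated-well scatter, with enough replicates individually passing, limit read from the data; inconclusive = no rule stated though some were filed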
3T3 cytotox 2: cytotoxicity in mouse NIH/3T3 fibroblasts; shares compounds with T cruzi growth-1; NIH/3T3 viability, CellTiter-Glo ATP luminescence, 90 h; inhibition, % at 24.9 µM; hit rate 56% among 5,600;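 active = mean loss of cell viability signal at or above a set limit, and enough replicates individually reaching it; inconclusive = meets only the mean limit or only the replicate share; inactive = meets neither condition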
Of the large screens only hits and unclear results are named; the others gave an inactive call (follow-up assays come after a bar, where shown). An excerpt weighted towards active compounds, which were near 5.8% of everything screened.

CS(=O)(=O)Nc1ccc2oc3ncccc3c(=O)c2c1	none (no result: T cruzi growth-1, KDM4C inh, Pf Dd2 inh)
C[C@H](CO)N1C[C@H](C)[C@H](CN(C)C(=O)Cc2ccccc2)Oc2cc(C#Cc3ccccc3F)ccc2S1(=O)=O	T cruzi growth-1 126.6 | T cruzi growth-2 95.2 | T cruzi growth-3 inactive | 3T3 cytotox inactive | 3T3 cytotox 2 inconclusive
COc1ccc(S(=O)(=O)Nc2ccc3c(c2)C(=O)N([C@H](C)CO)C[C@@H](C)[C@@H](CN(C)Cc2ccc4c(c2)OCO4)OCCCC[C@H](C)O3)cc1	none (no result: IDH1 R132H inh)
O=C(C[C@H]1CC[C@H]2[C@@H](COC[C@H](O)CN2Cc2cc(F)ccc2F)O1)NCc1ccc(Cl)cc1	T cruzi growth-1 inconclusive (no result: IDH1 R132H inh) | T cruzi growth-2 inactive | T cruzi growth-3 inactive | 3T3 cytotox inactive | 3T3 cytotox 2 inactive
C[C@@H]1CN([C@H](C)CO)C(=O)c2cc(NC(=O)Cc3ccccc3)ccc2O[C@@H](C)CCCCO[C@@H]1CN(C)Cc1ccc2c(c1)OCO2	T cruzi growth-1 99.8 (no result: IDH1 R132H inh) | T cruzi growth-2 104.8 | T cruzi growth-3 inactive | 3T3 cytotox inactive | 3T3 cytotox 2 102.3
Cc1ccc(S(=O)(=O)N(C)C[C@H]2OCCCC[C@H](C)Oc3ccc(NC(=O)c4ccccc4)cc3C(=O)N([C@@H](C)CO)C[C@@H]2C)cc1	T cruzi growth-1 103.8, Pf Dd2 inh -81.5 | T cruzi growth-2 105.7 | T cruzi growth-3 inactive | 3T3 cytotox inactive | 3T3 cytotox 2 inactive
C[C@@H]1CCCCO[C@@H](CN(C)CC2CC2)[C@H](C)CN([C@@H](C)CO)C(=O)c2cc(NC(=O)Nc3ccc(C(F)(F)F)cc3)ccc2O1	none (no result: IDH1 R132H inh)
COc1ccc(S(=O)(=O)N(C)C[C@H]2Oc3ccc(NC(=O)Cc4cn(C)c5ccccc45)cc3C(=O)N([C@@H](C)CO)C[C@H]2C)cc1	T cruzi growth-1 99 | T cruzi growth-2 108 | T cruzi growth-3 inactive | 3T3 cytotox inactive | 3T3 cytotox 2 61
CNC[C@@H]1Oc2cc(C#Cc3cccc(OC)c3)ccc2S(=O)(=O)N([C@H](C)CO)C[C@H]1C	T cruzi growth-1 106.0 | T cruzi growth-2 109.0 | T cruzi growth-3 inactive | 3T3 cytotox inactive | 3T3 cytotox 2 103.2
C[C@H](CO)N1C[C@H](C)[C@@H](CN(C)Cc2ccc(Cl)c(Cl)c2)Oc2ccc(NC(=O)Nc3cccc4ccccc34)cc2C1=O	none (no result: IDH1 R132H inh)
C[C@H](CO)N1C[C@H](C)[C@@H](CN(C)Cc2ccc(C(F)(F)F)cc2)OCCCC[C@H](C)Oc2ccc(NS(C)(=O)=O)cc2C1=O	T cruzi growth-1 93 | T cruzi growth-2 109 | T cruzi growth-3 inactive | 3T3 cytotox inactive | 3T3 cytotox 2 53
N#C[C@H]1[C@H](c2ccc(C#Cc3cccc(F)c3)cc2)[C@@H](CO)N1C(=O)C1CCC1	T cruzi growth-1 97 (no result: IDH1 R132H inh) | T cruzi growth-2 97 | T cruzi growth-3 109 | 3T3 cytotox inactive | 3T3 cytotox 2 inactive
COc1ccc(NC(=O)N2CCCCN3[C@H](C2)[C@@H](c2ccc(-c4ccccc4C)cc2)[C@@H]3CO)cc1	T cruzi growth-1 98 (no result: IDH1 R132H inh) | T cruzi growth-2 98 | T cruzi growth-3 inactive | 3T3 cytotox inactive | 3T3 cytotox 2 104
Cc1cccc(-n2c(SCC(=O)O)nnc2-c2cccs2)c1C	none (no result: T cruzi growth-1, KDM4C inh, Pf Dd2 inh)
C[C@H]1CN([C@@H](C)CO)S(=O)(=O)c2ccc(C#Cc3ccccc3F)cc2O[C@@H]1CN(C)C(=O)Cc1cccnc1	none
CC(C)NC(=O)Nc1ccc2c(c1)C(=O)N([C@H](C)CO)C[C@H](C)[C@H](CN(C)C(=O)Nc1ccc(F)cc1)OCCCC[C@H](C)O2	T cruzi growth-1 96 | T cruzi growth-2 104 | T cruzi growth-3 inactive | 3T3 cytotox inactive | 3T3 cytotox 2 inactive
CCn1c2ccccc2c2cc(NC(=O)CN3C(=O)c4ccccc4C3=O)ccc21	none (no result: T cruzi growth-1, KDM4C inh, Pf Dd2 inh)
COc1ccc2c(c1)c(CC(=O)OCc1ccccn1)c(C)n2C(=O)c1ccc(Cl)cc1	none (no result: T cruzi growth-1, KDM4C inh, Pf Dd2 inh)
C[C@@H]1CCCCO[C@@H](CN(C)C(=O)Nc2ccc3c(c2)OCO3)[C@H](C)CN([C@H](C)CO)C(=O)c2cc(NC(=O)Nc3ccc(F)cc3)ccc2O1	T cruzi growth-1 102.2 | T cruzi growth-2 104.3 | T cruzi growth-3 inactive | 3T3 cytotox inactive | 3T3 cytotox 2 inactive
COc1cc(NC(=O)COc2ccc(C)c(C)c2)ccc1NC(=O)c1ccccc1Cl	none (no result: T cruzi growth-1, KDM4C inh, Pf Dd2 inh)
C[C@@H]1CCCCO[C@H](CN(C)C(=O)Nc2ccc3c(c2)OCO3)[C@H](C)CN([C@H](C)CO)C(=O)c2cc(NC(=O)Nc3ccc(F)cc3)ccc2O1	T cruzi growth-1 101.9, Pf Dd2 inh -88.4 | T cruzi growth-2 99.9 | T cruzi growth-3 inactive | 3T3 cytotox inactive | 3T3 cytotox 2 inactive
CC(=O)c1cccc(NC(=O)CNS(=O)(=O)c2ccc(Cl)cc2)c1	none (no result: T cruzi growth-1, KDM4C inh, Pf Dd2 inh)
COc1ccc(CCNc2cc(C)c3cccc(OC)c3n2)cc1OC	none (no result: T cruzi growth-1, KDM4C inh, Pf Dd2 inh)
C[C@@H]1CCCCO[C@H](CN(C)CC2CCCCC2)[C@@H](C)CN([C@H](C)CO)C(=O)c2cc(NC(=O)Nc3ccc(C(F)(F)F)cc3)ccc2O1	none
O=S(=O)(c1ccccc1)N1CCCCN2[C@H](CO)[C@H](c3ccc(-c4ccccc4F)cc3)[C@@H]2C1	T cruzi growth-1 102.6 (no result: IDH1 R132H inh) | T cruzi growth-2 105.6 | T cruzi growth-3 inactive | 3T3 cytotox inactive | 3T3 cytotox 2 42.0
CCOC(=O)c1c(NC(=S)NCc2ccco2)sc2c1CCCCCC2	none (no result: T cruzi growth-1, KDM4C inh, Pf Dd2 inh)
C/C=C/c1ccc([C@@H]2[C@H]3CN(S(=O)(=O)c4ccc(OC)cc4)CCCCN3[C@H]2CO)cc1	T cruzi growth-1 inconclusive (no result: IDH1 R132H inh) | T cruzi growth-2 102.5 | T cruzi growth-3 inactive | 3T3 cytotox inactive | 3T3 cytotox 2 68.0
COc1cccc(C#Cc2ccc3c(c2)O[C@@H](CN(C)S(=O)(=O)c2ccccc2F)[C@@H](C)CN([C@H](C)CO)S3(=O)=O)c1	T cruzi growth-1 101 | T cruzi growth-2 106 | T cruzi growth-3 inactive | 3T3 cytotox inactive | 3T3 cytotox 2 inconclusive
COc1cccc(-c2cnc3c(c2)C(=O)N([C@H](C)CO)C[C@H](C)[C@H](CN(C)Cc2cccc(C)c2)O3)c1	T cruzi growth-1 95.6 | T cruzi growth-2 inactive | T cruzi growth-3 inactive | 3T3 cytotox inactive | 3T3 cytotox 2 inconclusive
COc1ccccc1-c1ccc2c(c1)O[C@@H](CN(C)C(=O)c1ccncc1)[C@@H](C)CN([C@@H](C)CO)S2(=O)=O	T cruzi growth-1 108 | T cruzi growth-2 96 | T cruzi growth-3 inactive | 3T3 cytotox inactive | 3T3 cytotox 2 25
CC(C)(O)CCC(=O)C(C)(O)C1C(O)CC2(C)C3CC=C4C(CC(O)C(OC5OC(CO)C(O)C(O)C5O)C4(C)C)C3(C)C(=O)CC12C (configuration not stated)	none (no result: T cruzi growth-1, KDM4C inh, Pf Dd2 inh)
CC(C)(C)c1ccc(C(=O)Nc2cccc(NC(=O)COc3ccccc3Cl)c2)cc1	none (no result: T cruzi growth-1, KDM4C inh, Pf Dd2 inh)

Compound activity as filed in PubChem.
